hERG protect: compounds protecting human hERG from proarrhythmic drug block; hit rate 0.51% among 310,000; CHO-hERG, FluxOR thallium flux, dofetilide IC70 present; activation (rescue from dofetilide block), less the hit threshold, % at 10 µM;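 active means activation above the mean of controls blocked by dofetilide plus 5 SD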;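 further: thallium influx through hERG after potassium depolarization seen as dye fluorescence rise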
KCNQ1 block: blocks the human KCNQ1 potassium channel; CHO-K1 KCNQ1, FluxOR thallium flux fluorescence; hits give high values; P51787; hit rate 1.3% among 310,000; AID 2642; B-score at 10 µM;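 active means compounds whose thallium flux B-score, printed positive for inhibition, exceeds three library SD while starting fluorescence stays within three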;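 further: channel opened by potassium depolarization with thallium stimulus after 20 min compound exposure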
KCNK3 block: human KCNK3 channel inhibition, primary screen; CHO-KCNK3 thallium flux, FluxOR fluorescence; hits give low values; hit rate 0.84% among 340,000; B-score at 10 µM; AID 602410; O14649;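 active means B-score under library mean minus 4 SD, starting fluorescence ratio at most library mean plus 5 SD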;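 further: more negative B-score means stronger inhibition of thallium flux through KCNK3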
KCNK9 inh: inhibitors of human KCNK9 two-pore domain potassium channel; hit rate 1.2% among 310,000; Q9NPC2; B-score at 10 µM; HEK293 KCNK9, FluxOR thallium flux fluorescence; hits give low values;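 active means ratio B-score over 3 SD below the library mean, with starting fluorescence within 5 SD of its mean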;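 further: negative B-score means less thallium flux so channel inhibition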
KCNQ1 act: potentiators or activators of human KCNQ1 potassium channel; B-score at 10 µM; P51787; hit rate 0.35% among 310,000; CHO-K1 KCNQ1, thallium flux FluxOR fluorescence; hits give high values;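 active means fluorescence ratio B-score, a plate-corrected score, at least three library SD, with initial intensity B-score within 5 SD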
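Schedule – 37 °C overnight plating, 90-min dark dye load, 20-min compound pretreatment · System – stable KCNQ1 CHO-K1 line · Probe or stimulus – thallium- and potassium-containing depolarizing buffer · Measured by – kinetic FluxOR fluorescence, 10 s baseline plus 110 s post-stimulus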
Kir21 block: Kir2.1 (mouse) channel inhibition; HEK293-Kir2.1, FluxOR thallium flux fluorescence; hits give low values; B-score at 10 µM; hit rate 0.85% among 310,000; AID 1672;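 active means fluorescence ratio B-score at or below minus 3 SD of library scores, with starting-brightness B-score within 2 SD, cut at about -4.2 in these data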;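 further: channel flux triggered by added potassium and thallium sulfate stimulus; B-score of peak minus minimum fluorescence over baseline after thallium stimulus; more negative B-score means stronger Kir2.1 block with less thallium influx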
KCNQ1 inh valid: confirmation of human KCNQ1 potassium channel inhibitors; shares compounds with KCNQ1 block; KCNQ1 cell line, FluxOR thallium flux fluorescence; inhibition, % at 10 µM; hit rate 93% among 1,600; AID 588353;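 active means primary screen active, with duplicate mean exceeding buffer control mean plus 3 SD of buffer wells, cut at about 28% in these data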;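 further: 0% = buffer control ratio and 100% = XE991 inhibitor control ratio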
CHO KCNQ1 ctr: counter-screen for KCNQ1 inhibitors: effect in parental CHO cells; AID 588366; parental CHO-K1, FluxOR thallium flux fluorescence ratio; hits give low values; zero means no signal rise above baseline; shares compounds with KCNQ1 block; hit rate 21% among 1,600; fluorescence ratio (Tl flux) at 10 µM;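 active means mean of duplicate thallium-flux fluorescence ratios in parental host cells more than 5 SD below the buffer control mean, cut at about 0.38 in these data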;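 further: ratio is peak minus minimum fluorescence divided by baseline fluorescence; actives read low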
KCNQ1 ephys val: confirmation of human KCNQ1 potassium channel inhibitors by electrophysiology. shares compounds with KCNQ1 block. KCNQ1-CHO cells, automated patch clamp current. calls only at 10 µM. hit rate 20% among 490;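 active means KCNQ1 current drop exceeding 3 SD of negative control wells, seen in both duplicate runs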;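 further: steady state current during a 2 s step from -80 to +40 mV; negative values mean current inhibition and positive values mean potentiation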
KCNQ2 inh: KCNQ1 inhibitor that also blocks rat KCNQ2 channel. inhibition, % at 10 µM. KCNQ2 cells, FluxOR thallium flux fluorescence. shares compounds with KCNQ1 block. hit rate 71% among 1,600;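 active means mean percent inhibition of the KCNQ2 thallium signal more than 5 SD above the buffer-only control wells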;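 further: KCNQ2 expressed in CHO cells; 0% = buffer control wells and 100% = XE-991 inhibitor control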
Target sequence (O88943 whole entry, looked up): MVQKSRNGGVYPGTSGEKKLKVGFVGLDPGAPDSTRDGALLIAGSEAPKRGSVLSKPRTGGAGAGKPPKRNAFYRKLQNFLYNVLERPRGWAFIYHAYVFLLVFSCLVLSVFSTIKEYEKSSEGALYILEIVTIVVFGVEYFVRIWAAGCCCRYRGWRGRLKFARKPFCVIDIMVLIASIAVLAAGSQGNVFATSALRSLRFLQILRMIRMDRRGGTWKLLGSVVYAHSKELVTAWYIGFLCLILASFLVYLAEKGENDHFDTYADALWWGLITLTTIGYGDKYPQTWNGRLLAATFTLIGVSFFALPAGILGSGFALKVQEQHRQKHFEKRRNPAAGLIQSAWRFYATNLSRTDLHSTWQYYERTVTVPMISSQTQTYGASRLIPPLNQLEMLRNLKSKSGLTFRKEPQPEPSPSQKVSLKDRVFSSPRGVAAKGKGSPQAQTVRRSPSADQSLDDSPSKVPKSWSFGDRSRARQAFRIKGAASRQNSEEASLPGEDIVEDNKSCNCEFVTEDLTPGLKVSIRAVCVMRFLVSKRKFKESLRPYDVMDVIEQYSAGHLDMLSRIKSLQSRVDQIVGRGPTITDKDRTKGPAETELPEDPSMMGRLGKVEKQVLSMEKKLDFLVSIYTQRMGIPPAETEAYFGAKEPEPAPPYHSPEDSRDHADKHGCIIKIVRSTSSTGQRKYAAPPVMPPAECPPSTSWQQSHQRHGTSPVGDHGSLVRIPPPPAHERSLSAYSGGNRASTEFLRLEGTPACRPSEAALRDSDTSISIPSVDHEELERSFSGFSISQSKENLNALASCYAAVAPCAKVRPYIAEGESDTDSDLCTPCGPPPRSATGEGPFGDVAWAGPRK
KCNQ1 KCNE1 spec: selectivity of KCNQ1 inhibitors: inhibition of human KCNQ1/KCNE1 channel. shares compounds with KCNQ1 block. hit rate 77% among 1,600. AID 652147. inhibition, % at 10 µM. KCNQ1/KCNE1 cells, FluxOR thallium flux fluorescence;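 active means mean percent inhibition of duplicate wells above the buffer-only control mean plus 3 SD of those controls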;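 further: 0% = buffer only wells and 100% = XE-991 inhibitor control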
* hit, by the source's call; i = inactive; . = not tested or not shown; + = active, no number. In the library only some 3.7% were active in any assay of this set; here they are far more common.

SMILES	hERG protect	KCNQ1 block	KCNK3 block	KCNK9 inh	KCNQ1 act	Kir21 block	KCNQ1 inh valid	CHO KCNQ1 ctr	KCNQ2 inh	KCNQ1 KCNE1 spec	others
CC(C)NC(=O)c1sc2nc(-c3cccs3)cc(-c3cccs3)c2c1N	-10	6*	.	i	i	2	198*	0.28*	i	i
CC1(C)CC(=O)C2=C(C1)NC(SCC(=O)Nc1ccccc1)=C(C#N)C2c1ccco1 (stereo not drawn)	-6	i	i	i	i	1.5	.	.	.	.
O=C(NCC(=O)N1CCN(Cc2c(F)cccc2Cl)CC1)c1cccc(Cl)c1	.	.	i	.	.	.	.	.	.	.
Cc1csc(NC(=O)Nc2cccc(Cl)c2)n1	-5	6*	i	i	i	1.1	70*	0.52	i	93%*
O=C(NCc1ccco1)c1cccc(Nc2nc3ccc(Br)cc3[nH]2)c1	-26	8*	i	i	i	-0.73	163*	0.33*	128%*	+
Cc1sc2c(c1C)CN(CCN1CCOCC1)CN2C(=O)c1ccccc1	-8	6*	i	i	i	-0.68	0	0.47	i	37%*
CCCc1cc(NCC2CCCO2)n2c(nc3ccccc32)c1C#N (stereo not drawn)	-11	i	i	i	i	3	.	.	.	.
Cc1cc(C)cc(NC(=O)Cn2c(=O)oc3cc(S(=O)(=O)N4CC(C)CC(C)C4)ccc32)c1 (stereo not drawn)	-11	7*	i	i	i	0.77	37*	0.47	67%*	i
COc1cc(CN2CCN(Cc3ccc(SC)cc3)CC2)cc(OC)c1O	-4	i	i	i	i	0.19	.	.	.	.
COc1ccc(C(C(=O)NC2CCCC2)N(Cc2cccnc2)C(=O)c2snc(C(N)=O)c2N)cc1OC (stereo not drawn)	-15	i	i	i	i	0.1	.	.	.	.
CC1CCN(CCCNC(=O)c2ccc3c(=O)n(Cc4ccc(Cl)cc4)c(=S)[nH]c3c2)CC1	-44	7*	i	i	i	0.05	0	0.48	i	i
O=C(CN1CCOCC1)NCc1ccccc1Cl	-16	i	i	i	i	1	.	.	.	.
COc1ccc(CC2(CO)CCN(CC3=Cc4cc(Cl)ccc4OC3)CC2)cc1	-25	9*	i	i	i	1	113*	0.5	102%*	i	KCNQ1 ephys val=i
CN(c1ccccc1)S(=O)(=O)c1ccc(NC(=O)c2ccc(F)cc2)cc1	-3	7*	i	i	i	1.2	90*	0.45	117%*	131%*	KCNQ1 ephys val=i
CCN(CC(=O)Nc1c(F)cccc1F)C(=O)CN(C)S(=O)(=O)c1ccc(F)cc1	-11	i	i	i	i	0.07	.	.	.	.
N#Cc1c(C(F)(F)F)cc(-c2ccc(F)cc2)[nH]c1=O	-6	11*	i	i	i	0.28	40*	0.54	i	i
Nc1cc(N)nc(SCC(=O)NC2CCCCCCC2)n1	.	.	i	.	.	.	.	.	.	.
Cc1cccc(NC(=S)NCCC(c2ccccc2)c2ccccc2)c1	-18	i	i	i	i	-0.6	.	.	.	.
COC(=O)CCS(=O)(=O)c1nc(-c2ccccc2)cc(C(F)(F)F)n1	-16	8*	i	i	i	-4.6*	26*	0.46	80%*	62%*
C=CCn1c(=O)[nH]c2nc3cc(N=CN(C)C)c(C)cc3nc2c1=O	-20	8*	i	i	i	-5	102*	0.28*	i	152%*
CC(C)c1ccc(NC(=O)c2cc(S(=O)(=O)NCC3COc4ccccc4O3)ccc2F)cc1 (stereo not drawn)	-6	7*	i	i	i	0.33	95*	0.47	116%*	159%*	KCNQ1 ephys val=i
CC(C)(C)C(=O)COC(=O)c1cc(-c2ccncc2)nc2ccccc12	-18	7*	i	i	i	-0.74	52*	0.42	92%*	48%*
CC(C)CNC(=O)c1nn(Cc2ccccc2)c(=O)c2ccccc12	-3	i	i	i	i	-0.23	.	.	.	.
Cn1ncc2c(Nc3ccc([N+](=O)[O-])cc3)nc(Cl)nc21	-6	i	i	i	i	-0.02	.	.	.	.
O=C(Nc1ccccc1)c1ccc(S(=O)(=O)NCc2ccco2)cc1	-7	i	i	i	i	-0.04	.	.	.	.
SMILES	hERG protect	KCNQ1 block	KCNK3 block	KCNK9 inh	KCNQ1 act	Kir21 block	KCNQ1 inh valid	CHO KCNQ1 ctr	KCNQ2 inh	KCNQ1 KCNE1 spec	others
Cc1ccc(SCCNC(=S)Nc2cc(C)cc(C)c2)cc1	-20	9*	i	i	i	-0.24	69*	0.5	71%*	77%*
CCc1ccc(N(CC(=O)Nc2nc3ccc(C)cc3s2)S(=O)(=O)c2c(C)noc2C)cc1	-5	9*	i	i	i	0.03	71*	0.42	73%*	138%*
Cc1ccc(CN=C(Nc2ccccc2)NC2CCCCC2)cc1	-4	9*	i	i	i	-6.5*	68*	0.53	i	41%*
CN(C(=O)COC(=O)C1CCN(S(=O)(=O)c2ccc3c(c2)OCCO3)CC1)C1CCCCC1	-15	i	i	i	i	-0.94	.	.	.	.
CCC(C)Nc1nc(OCC(F)(F)F)nc(OCC(F)(F)F)n1 (stereo not drawn)	-7	i	i	i	i	-0.54	.	.	.	.
O=C(Nc1ccccc1)NC1CCCCCCC1	-8	i	i	i	i	-1.6	.	.	.	.
O=C(CCc1nnc(-c2ccc(-c3ccccc3)cc2)o1)N1CCCCC1	-2	i	i	i	i	0.03	.	.	.	.
Cc1nnc(NC(=O)C2CCN(S(=O)(=O)c3cc([N+](=O)[O-])ccc3Cl)CC2)o1	.	.	i	.	.	.	.	.	.	.
